# In ChEMBL document CHEMBL1126013, “Synthesis and evaluation of some water-soluble prodrugs and derivatives of taxol with antitumor activity” (J Med Chem, 1992):
# Key:
# Mus musculus [1] = test: Initial average tumor weight was measured in mice induced with human mammary carcinoma at a dose of 30 mg/kg; type: functional
# Outline: (§1)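 MX-1 human mammary carcinoma xenograft implanted under the renal capsule in mice. Study run at the National Cancer Institute following NIH Publication No. 84-2635. Tumor weights recorded at the start and at the end. Survivors counted after 11 days. %T/C = (Δ tumor weight treated/Δ tumor weight control) × 100 where the tumor grows, and (Δ tumor weight treated/initial control tumor weight) × 100 where it regresses.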
# Mus musculus [2] = test: Initial average tumor weight was measured in mice induced with human mammary carcinoma at a dose of 13 mg/Kg; type: functional; outline: as §1
# Mus musculus [3] = test: Final average tumor weight was measured in mice induced with human mammary carcinoma at a dose of 20 mg/Kg; type: functional; outline: as §1
# Mus musculus [4] = test: Tumor growth or regression measured as Percent treated by control at a dose of 30 mg/Kg to mice with MX-1 xenograft; Tox refers to toxicity or when < 65% of the animals survive the test; type: functional, organism-based; outline: as §1
# Bos taurus = organism: Bos taurus; test: Relative effect on microtubular assembly (Tubulin polymerized by derivative/tubulin polymerized by taxol); type: functional
# Outline: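 Bovine brain tubulin, purified from microtubule-associated proteins by phosphocellulose chromatography, used at 10 μM. Turbidity followed at 350 nm. Polymer pelleted at 200000g, 37 °C, 4 min, depolymerized on ice, and protein measured by Bradford.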
# B16 [5] = test: Relative effect on B16 melanoma cell proliferation was determined [IC50 (taxol)/IC50 (derivative)]; type: functional, Mus musculus
# Mus musculus [6] = test: Initial average tumor weight was measured in mice induced with human mammary carcinoma at a dose of 8.9 mg/Kg; type: functional; outline: as §1
# [7] = Solubility in water; type: physicochemical; settings: read-out: S
# Mus musculus [8] = test: Final average tumor weight was measured in mice induced with human mammary carcinoma at a dose of 30 mg/kg; type: functional; outline: as §1
# B16 [9] = test: Percentage change in cell number of B16 melanoma cells treated with 10e-5 M dose; type: functional, Mus musculus
# Outline: (§2)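 B16 melanoma cells exposed to 10⁻⁵ or 10⁻⁶ M compound for 8 h, then rinsed three times with fresh medium. Cells then grown in drug-free medium for 48 h and counted. Result given as percent change relative to the cell number at time zero. Controls are the average of three experiments.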
# Mus musculus [10] = test: Number of survivors after 11 days at a dose of 8.9 mg/Kg tested in 6 mice; type: functional
# Outline: (§3)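 MX-1 human mammary carcinoma xenograft implanted under the renal capsule of mice. The study was run at the National Cancer Institute following the procedures of NIH Publication No. 84-2635. Average tumor weight was recorded at the start and end of treatment, and survivors were counted after 11 days. Dosed groups were compared with an untreated control group.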
# Mus musculus [11] = test: Number of survivors after 11 days at a dose of 20 mg/Kg tested in 6 mice; type: functional; outline: as §3
# Mus musculus [12] = test: Number of survivors after 11 days at a dose of 5.9 mg/Kg tested in 6 mice; type: functional; outline: as §3
# Mus musculus [13] = test: Final average tumor weight was measured in mice induced with human mammary carcinoma at a dose of 8.9 mg/Kg; type: functional; outline: as §1
# Mus musculus [14] = test: Tumor growth or regression measured as Percent treated by control at a dose of 8.9 mg/kg to mice with MX-1 xenograft; type: functional
# Outline: (§4)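 Subrenal capsule human mammary carcinoma (MX-1) xenograft in mice, run at the National Cancer Institute by NIH Publication No. 84-2635 procedures. Initial and final average tumor weights recorded, with survivors counted after 11 days. %T/C is (Δ tumor weight treated/Δ tumor weight controls)×100 for growing tumors. For regressing tumors it is (Δ tumor weight treated/initial control tumor weight)×100.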
# Mus musculus [15] = test: Tumor growth or regression measured as Percent treated by control at a dose of 5.9 mg/Kg to mice with MX-1 xenograft; type: functional; outline: as §4
# Mus musculus [16] = test: Tumor growth or regression measured as Percent treated by control at a dose of 20 mg/Kg to mice with MX-1 xenograft; CR refers to complete remission or when the tumor is no longer detectable; type: functional, organism-based; outline: as §1
# B16 [17] = test: Concentration required to inhibit the proliferation of B16 melanoma cells was determined; type: functional, cell-based; settings: Mus musculus
# Mus musculus [18] = test: Antitumor activity of taxoland the derivative against mammary carcinoma xenograft in mice; type: functional; outline: as §1
# B16 [19] = test: Percentage change in cell number of B16 melanoma cells treated with 10e-6 M dose; type: functional, Mus musculus; outline: as §2
# Mus musculus [20] = test: Number of survivors after 11 days at a dose of 30 mg/kg tested in 6 mice; type: functional; outline: as §3
# Mus musculus [21] = test: Tumor growth or regression measured as Percent treated by control at a dose of 13 mg/Kg to mice with MX-1 xenograft; CR refers to complete remission or when the tumor is no longer detectable; type: functional, organism-based; outline: as §1
# Mus musculus [22] = test: Final average tumor weight was measured in mice induced with human mammary carcinoma at a dose of 5.9 mg/Kg; type: functional; outline: as §1
# Mus musculus [23] = test: final average tumor weight was measured in mice induced with human mammary carcinoma at a dose of 13 mg/Kg; type: functional; outline: as §4
# Mus musculus [24] = test: Initial average tumor weight was measured in mice induced with human mammary carcinoma at a dose of 5.9 mg/Kg; type: functional; outline: as §1
# Mus musculus [25] = test: Initial average tumor weight was measured in mice induced with human mammary carcinoma at a dose of 20 mg/Kg; type: functional; outline: as §1
# Mus musculus [26] = test: Number of survivors after 11 days at a dose of 13 mg/Kg tested in 6 mice; type: functional; outline: as §3
# Mus musculus [27] = test: Number of survivors after 11 days at a dose of 6.67 mg/Kg tested in 5 mice; type: functional; outline: as §3
# Mus musculus [28] = test: Final average tumor weight was measured in mice induced with human mammary carcinoma at a dose of 22.4 mg/Kg; type: functional; outline: as §1
# Mus musculus [29] = test: Tumor growth or regression measured as Percent treated by control at a dose of 4.45 mg/Kg to mice with MX-1 xenograft; CR refers to complete remission or when the tumor is no longer detectable; type: functional, organism-based; outline: as §4
# Mus musculus [30] = test: Final average tumor weight was measured in mice induced with human mammary carcinoma at a dose of 10 mg/Kg; type: functional; outline: as §1
# Mus musculus [31] = test: Tumor growth or regression measured as Percent treated by control at a dose of 6.67 mg/Kg to mice with MX-1 xenograft; CR refers to complete remission or when the tumor is no longer detectable; type: functional, organism-based; outline: as §4
# Mus musculus [32] = test: Initial average tumor weight was measured in mice induced with human mammary carcinoma at a dose of 15 mg/Kg; type: functional; outline: as §1
# Mus musculus [33] = test: Tumor growth or regression measured as Percent treated by control at a dose of 22.4 mg/Kg to mice with MX-1 xenograft; Tox refers to toxicity or when < 65% of the animals survive the test; type: functional, organism-based; outline: as §1
# Mus musculus [34] = test: Tumor growth or regression measured as Percent treated by control at a dose of 10 mg/Kg to mice with MX-1 xenograft; type: functional; outline: as §1
# Mus musculus [35] = test: Final average tumor weight was measured in mice induced with human mammary carcinoma at a dose of 4.45 mg/Kg; type: functional; outline: as §1
# Mus musculus [36] = test: Number of survivors after 11 days at a dose of 22.4 mg/Kg tested in 6 mice; type: functional; outline: as §3
# Mus musculus [37] = test: Initial average tumor weight was measured in mice induced with human mammary carcinoma at a dose of 4.45 mg/Kg; type: functional; outline: as §1
# Mus musculus [38] = test: Final average tumor weight was measured in mice induced with human mammary carcinoma at a dose of 6.67 mg/Kg; type: functional; outline: as §1
# Mus musculus [39] = test: Initial average tumor weight was measured in mice induced with human mammary carcinoma at a dose of 10 mg/Kg; type: functional; outline: as §1
# Mus musculus [40] = test: Number of survivors after 11 days at a dose of 10 mg/Kg tested in 6 mice; type: functional; outline: as §3
# Mus musculus [41] = test: Final average tumor weight was measured in mice induced with human mammary carcinoma at a dose of 15 mg/Kg; type: functional; outline: as §1
# Mus musculus [42] = test: Number of survivors after 11 days at a dose of 4.45 mg/Kg tested in 5 mice; type: functional; outline: as §3
# Mus musculus [43] = test: Tumor growth or regression measured as Percent treated by control at a dose of 15 mg/Kg to mice with MX-1 xenograft; CR refers to complete remission or when the tumor is no longer detectable; type: functional, organism-based; outline: as §1
# Mus musculus [44] = test: Initial average tumor weight was measured in mice induced with human mammary carcinoma at a dose of 22.4 mg/Kg; type: functional; outline: as §1
# Mus musculus [45] = test: Initial average tumor weight was measured in mice induced with human mammary carcinoma at a dose of 6.67 mg/Kg; type: functional; outline: as §1
# Mus musculus [46] = test: Number of survivors after 11 days at a dose of 15 mg/Kg tested in 6 mice; type: functional; outline: as §3
smiles,measurement,setting,value
CC(=O)O[C@H]1C(=O)[C@@]2(C)[C@H]([C@H](OC(=O)c3ccccc3)[C@]3(O)C[C@H](OC(=O)[C@H](OC(=O)CN(C)C)[C@@H](NC(=O)c4ccccc4)c4ccccc4)C(C)=C1C3(C)C)[C@]1(OC(C)=O)CO[C@@H]1C[C@@H]2O.CS(=O)(=O)O,Initial average tumor weight,Mus musculus [1],0.68 mg
same,Initial average tumor weight,Mus musculus [2],0.64 mg
same,Final average tumor weight,Mus musculus [3],0 mg
same,T/C,Mus musculus [4],Toxic
same,Relative effect,Bos taurus,0.25
same,Relative effect,B16 [5],0.9
same,Initial average tumor weight,Mus musculus [6],0.77 mg
same,solubility,[7],4.83 mM
same,Final average tumor weight,Mus musculus [8],0 mg
same,Change in cell number,B16 [9],84%
same,No. of survivors,Mus musculus [10],5
same,No. of survivors,Mus musculus [11],4
same,No. of survivors,Mus musculus [12],6
same,Final average tumor weight,Mus musculus [13],0.36 mg
same,T/C,Mus musculus [14],-53%
same,T/C,Mus musculus [15],-78%
same,T/C,Mus musculus [16],Complete remission
same,IC50,B16 [17],21 nM
same,Relative antitumor activity,Mus musculus [18],2
same,Change in cell number,B16 [19],261%
same,No. of survivors,Mus musculus [20],1
same,T/C,Mus musculus [21],Complete remission
same,Final average tumor weight,Mus musculus [22],0.13 mg
same,Final average tumor weight,Mus musculus [23],0 mg
same,Initial average tumor weight,Mus musculus [24],0.61 mg
same,Initial average tumor weight,Mus musculus [25],0.56 mg
same,No. of survivors,Mus musculus [26],4
CC(=O)O[C@H]1C(=O)[C@@]2(C)[C@H]([C@H](OC(=O)c3ccccc3)[C@]3(O)C[C@H](OC(=O)[C@H](O)[C@@H](NC(=O)c4ccccc4)c4ccccc4)C(C)=C1C3(C)C)[C@]1(OC(C)=O)CO[C@@H]1C[C@@H]2O [PACLITAXEL],No. of survivors,Mus musculus [27],5
same,Final average tumor weight,Mus musculus [28],0 mg
same,T/C,Mus musculus [29],Complete remission
same,Final average tumor weight,Mus musculus [30],0.09 mg
same,T/C,Mus musculus [31],Complete remission
same,Initial average tumor weight,Mus musculus [32],0.81 mg
same,Relative effect,Bos taurus,1
same,T/C,Mus musculus [33],Toxic
same,Relative effect,B16 [5],1
same,T/C,Mus musculus [34],-84%
same,Final average tumor weight,Mus musculus [35],0 mg
same,Change in cell number,B16 [9],75%
same,No. of survivors,Mus musculus [36],3
same,Initial average tumor weight,Mus musculus [37],0.79 mg
same,Final average tumor weight,Mus musculus [38],0 mg
same,Initial average tumor weight,Mus musculus [39],0.58 mg
same,No. of survivors,Mus musculus [40],6
same,Final average tumor weight,Mus musculus [41],0 mg
same,No. of survivors,Mus musculus [42],5
same,T/C,Mus musculus [43],Complete remission
same,Initial average tumor weight,Mus musculus [44],0.6 mg
same,Initial average tumor weight,Mus musculus [45],0.74 mg
same,IC50,B16 [17],19 nM
same,Relative antitumor activity,Mus musculus [18],1
same,Change in cell number,B16 [19],252%
same,No. of survivors,Mus musculus [46],6
